How the values were obtained:
Assay type in all cases: functional, Rattus norvegicus
[1] = Insulinotropic activity in RIN5F cells assessed as stimulation of glucose-dependent insulin secretion per microgram of protein at 10 uM
Outline: (§1)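 Seeded at 0.2×10^6 cells/well, grown overnight to 80% confluence. PBS wash, then 40 min preincubation in Krebs-Ringer Hepes buffer (1.1 mM glucose, 0.5% BSA, pH 7.4). Supernatant insulin measured by rat insulin ELISA and normalized to total protein (pg/µg/h). n = 3, mean ± SD.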

[2] = Insulinotropic activity in RIN5F cells assessed as stimulation of glucose-dependent insulin secretion per ug of protein at 0.1 uM; outline: as §1
[3] = Insulinotropic activity in RIN5F cells assessed as stimulation of glucose-dependent insulin secretion per ug of protein at 1 uM; outline: as §1

| SMILES | Activity [1] [pg/h] | Activity [2] [pg/h] | Activity [3] [pg/h] |
| --- | --- | --- | --- |
| N=C(N)Nc1c(-c2ccccc2)[nH]c2ccccc12 | 29.1 | 12.1 | 16.1 |
| N=C(N)Nc1c[nH]c2ccccc12 | 15 | 10.9 | 13 |
| CCCCNC(=O)NS(=O)(=O)c1ccc(C)cc1 [TOLBUTAMIDE] | – | 19.9 | 27.1 |
| N=C(N)Nc1c(C2CCCCC2)[nH]c2ccc(Cl)cc12 | 15.9 | 11.2 | 13.2 |
| N=C(N)Nc1c(C2CCCCC2)[nH]c2ccccc12 | 15.1 | 10.9 | 13.1 |
| Cc1sc2ncccc2c1NC(=N)N | 29.1 | 11.1 | 15.1 |
| N=C(N)Nc1c(Cc2ccccc2)sc2ncc(Cl)cc12 | 14.5 | 10.6 | 12.6 |
| N=C(N)Nc1c(C2CCCCC2)sc2ncc(Cl)cc12 | 14.5 | 10.5 | 12.5 |
| CCc1sc2ncc(Cl)cc2c1NC(=N)N | 31.5 | 14.8 | 17.8 |
| N=C(N)Nc1c[nH]c2ncc(Cl)cc12 | 14.6 | 10.5 | 12.5 |
| N=C(N)Nc1c(Cc2ccccc2)[nH]c2ncc(Cl)cc12 | 15 | 10.9 | 12.9 |
| N=C(N)Nc1c(-c2ccccc2)sc2ncccc12 | 27.9 | 11.1 | 15.1 |
| N=C(N)Nc1c(Cc2ccccc2)[nH]c2ccccc12 | 15.1 | 11.1 | 13.1 |
| Cc1sc2ncc(Cl)cc2c1NC(=N)N | 32.1 | 15.1 | 18.1 |
| N=C(N)Nc1c[nH]c2ncccc12 | 14.5 | 10.5 | 12.5 |
| CCc1[nH]c2ccc(Cl)cc2c1NC(=N)N | 35.2 | 15.8 | 19.5 |
| Cc1[nH]c2ncccc2c1NC(=N)N | 29.5 | 11.5 | 15.5 |
| CCc1[nH]c2ccccc2c1NC(=N)N | 16.1 | 11.1 | 13.4 |
| N=C(N)Nc1c(-c2ccccc2)[nH]c2ncc(Cl)cc12 | 33.1 | 15.2 | 18.1 |

| SMILES | Activity [1] [pg/h] | Activity [2] [pg/h] | Activity [3] [pg/h] |
| --- | --- | --- | --- |
| N=C(N)Nc1c(Cc2ccccc2)[nH]c2ccc(Cl)cc12 | 15.4 | 11.2 | 13.2 |
| CCc1sc2ncccc2c1NC(=N)N | 14.6 | 10.6 | 12.6 |
| CCc1[nH]c2ncccc2c1NC(=N)N | 15 | 10.8 | 13 |
| N=C(N)Nc1c(Cc2ccccc2)[nH]c2ncccc12 | 14.9 | 10.9 | 12.6 |
| N=C(N)Nc1c(-c2ccccc2)sc2ncc(Cl)cc12 | 31.6 | 14.9 | 17.8 |
| Cc1[nH]c2ccc(Cl)cc2c1NC(=N)N | 36 | 16.1 | 20.1 |
| N=C(N)Nc1c(Cc2ccccc2)sc2ncccc12 | 14.5 | 10.5 | 12.5 |
| N=C(N)Nc1csc2ncc(Cl)cc12 | 14.2 | 10.2 | 12.2 |
| N=C(N)Nc1c(-c2ccccc2)[nH]c2ccc(Cl)cc12 | 35.5 | 15.9 | 19.5 |
| N=C(N)Nc1c(C2CCCCC2)sc2ncccc12 | 14.1 | 10.1 | 12.1 |
| Cc1[nH]c2ncc(Cl)cc2c1NC(=N)N | 35.1 | 15.5 | 19.1 |
| N=C(N)Nc1c(C2CCCCC2)[nH]c2ncccc12 | 14.5 | 10.2 | 12.5 |
| Cc1[nH]c2ccc(Cl)cc2c1C1=NCCN1 | 36.4 | 16.4 | 20.6 |
| CCc1[nH]c2ncc(Cl)cc2c1NC(=N)N | 33.1 | 15.1 | 18.1 |
| Cc1[nH]c2ccccc2c1NC(=N)N | 30.1 | 12.1 | 16.1 |
| N=C(N)Nc1csc2ncccc12 | 14.1 | 10.1 | 12.1 |
| N=C(N)Nc1c[nH]c2ccc(Cl)cc12 | 15.5 | 11.1 | 13.2 |
| N=C(N)Nc1c(C2CCCCC2)[nH]c2ncc(Cl)cc12 | 15.1 | 10.8 | 13.1 |
| N=C(N)Nc1c(-c2ccccc2)[nH]c2ncccc12 | 28.5 | 11.5 | 15.5 |

Reference: ChEMBL document CHEMBL1147883, “Design, synthesis, and biological evaluation of substituted-N-(thieno[2,3-b]pyridin-3-yl)-guanidines, N-(1H-pyrrolo[2,3-b]pyridin-3-yl)-guanidines, and N-(1H-indol-3-yl)-guanidines” (2007)
